Test results taken from ChEMBL document CHEMBL1156534, “Hemopressin is an inverse agonist of CB1 cannabinoid receptors” (Proc Natl Acad Sci U S A, 2007).

How the values were obtained:
Format in all cases: functional, cell-based
[1] = target: T1, Alpha-2A adrenergic receptor (Homo sapiens) (UniProt P08913); assay: Antagonist activity at alpha2A adrenergic receptor expressed in HEK293 cells assessed as blockade of secreted alkaline phosphatase activity at 1 uM after 6 hrs relative to control
T1 sequence (whole entry): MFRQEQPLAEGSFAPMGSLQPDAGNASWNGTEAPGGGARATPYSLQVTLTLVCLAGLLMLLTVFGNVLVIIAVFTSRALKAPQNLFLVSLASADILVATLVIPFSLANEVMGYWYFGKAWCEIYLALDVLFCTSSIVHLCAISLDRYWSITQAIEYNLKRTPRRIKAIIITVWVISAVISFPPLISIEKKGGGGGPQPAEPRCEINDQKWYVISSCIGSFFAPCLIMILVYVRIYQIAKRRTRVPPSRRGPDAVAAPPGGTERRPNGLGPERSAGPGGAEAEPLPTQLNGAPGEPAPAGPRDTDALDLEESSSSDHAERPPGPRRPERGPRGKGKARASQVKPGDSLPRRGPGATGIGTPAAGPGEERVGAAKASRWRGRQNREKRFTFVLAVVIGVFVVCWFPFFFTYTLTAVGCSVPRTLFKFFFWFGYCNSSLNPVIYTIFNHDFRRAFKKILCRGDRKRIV
How it was run: (§1)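 HEK-293 cells transiently co-transfected with pCRE-SeAP and a Flag-tagged receptor, 30,000 cells/well on poly-L-lysine. They were serum-starved 16–18 h, then exposed 6 h in serum-free medium to 10 μM forskolin (omitted for β2) plus the receptor agonist (100 nM), with or without peptide (1 μM). Heat-treated supernatant SeAP was read by CSPD chemiluminescence. Mean ± SEM, n = 6.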

[2] = target: Mu-type opioid receptor (Homo sapiens) (UniProt P35372); assay: Antagonist activity at mu opioid receptor expressed in HEK293 cells assessed as blockade of secreted alkaline phosphatase activity at 1 uM after 6 hrs relative to control; how it was run: as §1
[3] = target: Cannabinoid receptor 2 (Homo sapiens) (UniProt P34972); assay: Antagonist activity at CB2 receptor expressed in HEK293 cells assessed as blockade of secreted alkaline phosphatase activity at 1 uM after 6 hrs relative to control
How it was run: (§2)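 HEK-293 cells transfected with 5 μg pCRE-SeAP plus 1 μg Flag-tagged CB₁ or CB₂ receptor, 30,000 cells/well, serum-starved 16–18 h. Stimulated 6 h in serum-free medium with 10 μM forskolin and 100 nM agonist, without or with 1 μM test peptide. Supernatant diluted in pH 7.2 buffer, heated 65°C 20 min, then CSPD chemiluminescence read. Mean ± SEM, n = 6.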

[4] = target: Beta-2 adrenergic receptor (Homo sapiens) (UniProt P07550); assay: Antagonist activity at beta2 adrenergic receptor expressed in HEK293 cells assessed as blockade of secreted alkaline phosphatase activity at 1 uM after 6 hrs relative to control; how it was run: as §1
[5] = target: Delta-type opioid receptor (Homo sapiens) (UniProt P41143); assay: Antagonist activity at delta opioid receptor expressed in HEK293 cells assessed as blockade of secreted alkaline phosphatase activity at 1 uM after 6 hrs relative to control; how it was run: as §1
[6] = target: Cannabinoid receptor 1 (Homo sapiens) (UniProt P21554); assay: Antagonist activity at CB1 receptor expressed in HEK293 cells assessed as blockade of secreted alkaline phosphatase activity at 1 uM after 6 hrs relative to control; how it was run: as §2
Cannabinoid receptor 1 (Homo sapiens), sequence (P21554 whole entry): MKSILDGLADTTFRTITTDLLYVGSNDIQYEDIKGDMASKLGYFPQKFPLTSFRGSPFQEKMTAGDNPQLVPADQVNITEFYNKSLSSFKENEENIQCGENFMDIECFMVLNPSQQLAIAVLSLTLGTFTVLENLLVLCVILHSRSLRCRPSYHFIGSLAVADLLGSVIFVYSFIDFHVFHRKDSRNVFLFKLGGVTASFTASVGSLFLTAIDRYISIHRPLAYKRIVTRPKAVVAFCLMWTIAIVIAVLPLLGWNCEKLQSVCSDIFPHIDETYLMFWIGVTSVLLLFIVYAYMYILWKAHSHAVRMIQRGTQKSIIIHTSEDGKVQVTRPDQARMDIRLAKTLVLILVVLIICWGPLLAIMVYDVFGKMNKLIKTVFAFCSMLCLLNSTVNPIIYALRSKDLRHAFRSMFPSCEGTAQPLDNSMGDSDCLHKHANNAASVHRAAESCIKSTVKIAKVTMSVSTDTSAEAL

Cannabinoid receptor 2 (Homo sapiens), sequence (P34972 whole entry): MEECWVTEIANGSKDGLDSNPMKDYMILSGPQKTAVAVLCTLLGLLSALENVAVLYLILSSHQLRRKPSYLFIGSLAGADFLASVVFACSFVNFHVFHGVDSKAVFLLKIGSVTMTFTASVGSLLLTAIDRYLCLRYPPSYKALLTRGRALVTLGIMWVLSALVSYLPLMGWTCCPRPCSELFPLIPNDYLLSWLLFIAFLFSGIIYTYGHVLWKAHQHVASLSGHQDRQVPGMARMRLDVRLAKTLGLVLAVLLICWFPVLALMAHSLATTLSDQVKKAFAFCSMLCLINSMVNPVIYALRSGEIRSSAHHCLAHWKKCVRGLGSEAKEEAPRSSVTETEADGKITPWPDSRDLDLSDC
Delta-type opioid receptor (Homo sapiens), sequence (P41143 whole entry): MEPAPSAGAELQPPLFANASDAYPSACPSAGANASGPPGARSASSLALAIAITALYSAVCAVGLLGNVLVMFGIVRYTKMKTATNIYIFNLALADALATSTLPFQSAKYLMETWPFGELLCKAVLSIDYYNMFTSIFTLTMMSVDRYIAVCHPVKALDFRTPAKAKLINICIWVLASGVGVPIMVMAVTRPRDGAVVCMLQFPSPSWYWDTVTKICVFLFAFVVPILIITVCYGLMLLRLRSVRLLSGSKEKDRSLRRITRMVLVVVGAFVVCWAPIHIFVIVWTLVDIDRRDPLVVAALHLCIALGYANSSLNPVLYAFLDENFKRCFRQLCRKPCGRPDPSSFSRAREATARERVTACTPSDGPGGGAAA
Beta-2 adrenergic receptor (Homo sapiens), sequence (P07550 whole entry, looked up): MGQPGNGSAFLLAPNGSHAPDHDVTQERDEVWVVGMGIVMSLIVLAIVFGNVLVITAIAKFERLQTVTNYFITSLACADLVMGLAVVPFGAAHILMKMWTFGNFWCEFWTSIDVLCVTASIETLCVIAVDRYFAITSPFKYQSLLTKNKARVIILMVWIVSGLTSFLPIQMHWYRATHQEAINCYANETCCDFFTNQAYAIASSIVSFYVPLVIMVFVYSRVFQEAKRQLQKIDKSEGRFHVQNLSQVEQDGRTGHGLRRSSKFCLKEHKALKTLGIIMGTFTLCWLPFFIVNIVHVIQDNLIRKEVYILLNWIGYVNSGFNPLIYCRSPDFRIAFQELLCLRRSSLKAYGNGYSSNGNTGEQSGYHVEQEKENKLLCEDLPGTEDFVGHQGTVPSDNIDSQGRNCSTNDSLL
Mu-type opioid receptor (Homo sapiens), sequence (P35372 whole entry): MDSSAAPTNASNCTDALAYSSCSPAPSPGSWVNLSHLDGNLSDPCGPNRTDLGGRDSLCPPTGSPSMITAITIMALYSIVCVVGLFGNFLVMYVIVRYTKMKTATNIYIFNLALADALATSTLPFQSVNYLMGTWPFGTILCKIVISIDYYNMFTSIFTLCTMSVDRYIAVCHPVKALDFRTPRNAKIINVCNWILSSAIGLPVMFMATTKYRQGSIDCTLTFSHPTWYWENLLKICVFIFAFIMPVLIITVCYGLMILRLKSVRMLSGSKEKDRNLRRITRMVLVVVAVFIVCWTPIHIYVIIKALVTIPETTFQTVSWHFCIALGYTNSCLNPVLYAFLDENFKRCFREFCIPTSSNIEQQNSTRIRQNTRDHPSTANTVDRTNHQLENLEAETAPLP

Structure (SMILES): CC(C)NCC(O)c1ccc(O)c(O)c1 (stereo unspecified)
- Activity [1]: 1.26

Structure (SMILES): Clc1cccc(Cl)c1NC1=NCCN1
- Activity [2]: 0.59

Structure (SMILES): CC(C)[C@H](NC(=O)[C@H](CCC(=O)O)NC(=O)[C@H](Cc1ccccc1)NC(=O)[C@H](C)NC(=O)[C@@H](N)Cc1ccc(O)cc1)C(=O)N[C@H](C(=O)NCC(=O)O)C(C)C
- Activity [3]: 0.64

Structure (SMILES): CC[C@H](C)[C@H](NC(=O)[C@H](Cc1ccc(O)cc1)NC(=O)[C@@H](NC(=O)[C@H](CCCNC(=N)N)NC(=O)[C@@H](N)CC(=O)O)C(C)C)C(=O)N[C@@H](Cc1cnc[nH]1)C(=O)N1CCC[C@H]1C(=O)N[C@@H](Cc1ccccc1)C(=O)O
- Activity [4]: 0.76
- Activity [5]: 1.03

Structure (SMILES): C[C@@H](NC(=O)[C@@H](N)Cc1ccc(O)cc1)C(=O)NCC(=O)N(C)[C@@H](Cc1ccccc1)C(=O)NCCO
- Activity [6]: 0.68
